Values belong to the compound of their own block, whether it stands above or below them.
Legend:
[1] = target: T1, Nitric oxide synthase, inducible (Mus musculus, UniProt P29477); test: Inhibition of mouse iNOS expressed in HEK293 cells assessed as NO production in by transient transfection assay; assay type: cell-based
T1 sequence (P29477 whole entry): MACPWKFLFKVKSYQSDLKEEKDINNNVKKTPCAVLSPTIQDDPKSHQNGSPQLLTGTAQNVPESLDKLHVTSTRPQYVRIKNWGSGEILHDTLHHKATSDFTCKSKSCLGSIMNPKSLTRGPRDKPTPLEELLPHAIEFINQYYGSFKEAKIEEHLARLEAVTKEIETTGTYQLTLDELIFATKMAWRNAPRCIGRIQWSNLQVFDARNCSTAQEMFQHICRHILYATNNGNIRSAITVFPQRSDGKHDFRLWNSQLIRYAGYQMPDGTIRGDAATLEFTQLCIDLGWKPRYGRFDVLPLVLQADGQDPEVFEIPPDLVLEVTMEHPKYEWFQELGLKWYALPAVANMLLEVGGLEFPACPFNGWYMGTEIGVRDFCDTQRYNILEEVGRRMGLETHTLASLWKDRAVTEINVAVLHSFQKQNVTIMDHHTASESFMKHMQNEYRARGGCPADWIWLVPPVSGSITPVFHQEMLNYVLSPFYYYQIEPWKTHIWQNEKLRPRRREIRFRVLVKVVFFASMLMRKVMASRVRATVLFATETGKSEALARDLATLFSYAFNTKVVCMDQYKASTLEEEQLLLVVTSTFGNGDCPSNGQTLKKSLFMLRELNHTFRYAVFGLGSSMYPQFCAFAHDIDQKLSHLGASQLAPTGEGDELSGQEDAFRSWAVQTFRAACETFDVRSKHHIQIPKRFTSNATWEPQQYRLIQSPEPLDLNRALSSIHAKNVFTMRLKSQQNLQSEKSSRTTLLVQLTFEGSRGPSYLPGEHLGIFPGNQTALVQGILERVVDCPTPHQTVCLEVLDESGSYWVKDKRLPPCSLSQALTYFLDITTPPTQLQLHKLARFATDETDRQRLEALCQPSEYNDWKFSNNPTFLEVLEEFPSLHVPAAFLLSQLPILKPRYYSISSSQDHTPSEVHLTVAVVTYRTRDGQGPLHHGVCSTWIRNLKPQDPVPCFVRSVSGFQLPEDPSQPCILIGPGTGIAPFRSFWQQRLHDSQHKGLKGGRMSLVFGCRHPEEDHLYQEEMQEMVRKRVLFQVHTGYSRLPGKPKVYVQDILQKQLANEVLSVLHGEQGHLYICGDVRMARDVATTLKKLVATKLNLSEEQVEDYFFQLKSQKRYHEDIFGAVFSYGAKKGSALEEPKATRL
Outline: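 HEK293 cells grown to ~70% confluence in DMEM/10% FBS with pen/strep. Cells transiently transfected with 10 µg human or murine iNOS plasmid (Fugene 6), 4 h at 37 °C, 10% CO2. Trypsinized, plated at 5 × 10⁵ cells/mL and dosed at once; 1400W 100 µM final as positive control. After 18 h, NO read as DAN fluorescence (10 µg/mL, 20 min RT, then NaOH). EC50 from 3 runs, 10-point curves, n = 8/point.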

Mus musculus [2] = test: Reduction of plasma nitrate level in LPS-challenged po dosed BALB/c mouse; assay type: functional
Outline: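 Male Balb/c mice were dosed by oral gavage (90% PEG/5% Tween 80/5% PVP + 90% CMC (0.5% w/v)) at t = 0 h, 30 mg/kg for single-dose lines. LPS 10 mg/kg ip in 0.9% NaCl followed immediately. At 6 h, EDTA plasma was taken for nitrate and drug levels. Nitrate reduction is relative to vehicle; ED50 came from full oral dose-response.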

Cytochrome P450 2C9 = Cytochrome P450 2C9 (Homo sapiens, UniProt P11712); test: Inhibition of CYP2C9; assay type: ADME
CYP2D6 = CYP2D6 (Homo sapiens, UniProt P10635); test: Inhibition of CYP2D6 at 100 uM; assay type: ADME
CYP1A2 = target: T2, CYP1A2 (Homo sapiens, UniProt P05177); test: Inhibition of CYP1A2 at 100 uM; assay type: ADME
T2 sequence (P05177 whole entry): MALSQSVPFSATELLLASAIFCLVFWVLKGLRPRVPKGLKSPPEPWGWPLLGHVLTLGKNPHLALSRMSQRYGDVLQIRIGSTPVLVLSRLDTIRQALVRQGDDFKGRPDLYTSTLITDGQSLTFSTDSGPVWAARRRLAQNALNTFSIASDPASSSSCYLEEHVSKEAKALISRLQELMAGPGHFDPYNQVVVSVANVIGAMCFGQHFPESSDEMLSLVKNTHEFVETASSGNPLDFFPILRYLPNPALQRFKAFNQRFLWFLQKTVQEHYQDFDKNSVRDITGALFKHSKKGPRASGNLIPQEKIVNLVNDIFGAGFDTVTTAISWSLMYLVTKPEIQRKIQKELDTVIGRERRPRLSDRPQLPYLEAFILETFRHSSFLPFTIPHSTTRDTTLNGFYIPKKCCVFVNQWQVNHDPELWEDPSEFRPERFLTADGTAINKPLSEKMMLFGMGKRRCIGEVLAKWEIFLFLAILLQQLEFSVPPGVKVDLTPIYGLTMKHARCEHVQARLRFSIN

[3] = Cmax in mouse at 10 mg/kg, po; assay type: ADME, organism-based; set-up: dose 10 mg/kg, route oral; conditions: in vivo
[4] = Tmax in mouse at 10 mg/kg, po; assay type: ADME, organism-based; set-up: dose 10 mg/kg, route oral; conditions: in vivo
[5] = Half life in mouse at 10 mg/kg, po; assay type: ADME, organism-based; set-up: dose 10 mg/kg, route oral; conditions: in vivo
[6] = AUC in mouse at 10 mg/kg, po; assay type: ADME, organism-based; set-up: dose 10 mg/kg, route oral; conditions: plasma
[7] = Plasma clearance in mouse at 10 mg/kg, po; assay type: ADME, organism-based; set-up: dose 10 mg/kg, route oral
Mus musculus [8] = test: Antinociceptive activity against formalin-induced phase 2 pain in mouse paw assessed as pain behavior at 100 mg/kg, po pretreated 30 mins before formalin challenge relative to control; assay type: functional
Outline: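 Mice were dosed 100 mg/kg po (PEG/Tween 80/PVP + CMC vehicle) 30 min before 20 µL formalin into the left hind paw. Phase II pain-behavior duration was timed 25–45 min post-injection by a single observer. Results are mean ± SE, n = 5–6 mice, compared to vehicle by one-way ANOVA with post hoc tests.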

Mus musculus [9] = test: Volume of distribution in mouse at 10 mg/kg, po; assay type: ADME, organism-based; set-up: dose 10 mg/kg, route oral; conditions: in vivo

CYP2D6, sequence (P10635 whole entry): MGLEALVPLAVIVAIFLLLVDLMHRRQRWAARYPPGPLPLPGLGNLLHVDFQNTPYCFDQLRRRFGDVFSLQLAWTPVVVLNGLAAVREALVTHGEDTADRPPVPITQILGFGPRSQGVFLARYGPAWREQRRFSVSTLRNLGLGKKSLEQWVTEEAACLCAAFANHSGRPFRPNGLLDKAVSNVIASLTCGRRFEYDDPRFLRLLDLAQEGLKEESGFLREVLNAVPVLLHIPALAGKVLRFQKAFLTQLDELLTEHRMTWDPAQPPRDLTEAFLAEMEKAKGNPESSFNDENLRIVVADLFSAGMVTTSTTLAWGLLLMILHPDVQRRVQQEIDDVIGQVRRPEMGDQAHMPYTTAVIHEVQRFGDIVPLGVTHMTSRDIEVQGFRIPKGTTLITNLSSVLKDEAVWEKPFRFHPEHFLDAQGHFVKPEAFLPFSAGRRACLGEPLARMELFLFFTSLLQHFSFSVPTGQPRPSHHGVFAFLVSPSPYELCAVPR
Cytochrome P450 2C9, sequence (P11712 whole entry): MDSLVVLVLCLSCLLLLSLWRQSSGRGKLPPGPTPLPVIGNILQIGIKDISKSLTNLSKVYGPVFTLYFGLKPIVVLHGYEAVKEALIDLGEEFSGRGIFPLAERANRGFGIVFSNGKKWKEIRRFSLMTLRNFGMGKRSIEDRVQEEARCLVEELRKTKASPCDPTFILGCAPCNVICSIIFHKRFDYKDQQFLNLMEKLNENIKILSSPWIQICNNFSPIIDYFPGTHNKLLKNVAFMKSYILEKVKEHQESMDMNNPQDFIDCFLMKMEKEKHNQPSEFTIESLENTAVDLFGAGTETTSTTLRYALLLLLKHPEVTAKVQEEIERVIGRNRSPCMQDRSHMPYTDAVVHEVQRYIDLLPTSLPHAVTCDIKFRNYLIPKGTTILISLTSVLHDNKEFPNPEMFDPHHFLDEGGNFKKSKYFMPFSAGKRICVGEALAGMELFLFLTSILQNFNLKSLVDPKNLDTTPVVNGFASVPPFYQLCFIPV

EC50 [1]: 74 nM
EC50 (Cytochrome P450 2C9): 55000 nM
inhibition at 100 µM (CYP1A2): < 50%
inhibition at 100 µM (CYP2D6): < 50%
SMILES: Cc1ncsc1C(=O)N(Cc1c[n+]([O-])cc2c(F)c(F)ccc12)c1cccc(Cl)c1

EC50 [1]: 120 nM
Cmax [3]: 1400 nM
Tmax [4]: 30 min
half-life [5]: 54 min
AUC [6]: 450 ng·h/mL
CL/F [7]: > 100 mL/min/kg
EC50 (Cytochrome P450 2C9): 33000 nM
inhibition at 100 µM (CYP1A2): < 50%
inhibition at 100 µM (CYP2D6): < 50%
Vdss (Mus musculus [9]): 1.6 L/kg
SMILES: Cc1ncsc1C(=O)N(Cc1cc(=O)[nH]c2c(F)cccc12)c1cccc(Cl)c1
ED50 (Mus musculus [2]): 10 mg/kg
Activity (Mus musculus [8]): 40%

Second part, the compound before the results:

SMILES: Cc1ncsc1C(=O)N(Cc1cc(=O)[nH]c2c(F)c(F)ccc12)c1cccc(Cl)c1
EC50 [1]: 32 nM
ED50 (Mus musculus [2]): 13 mg/kg
EC50 (Cytochrome P450 2C9): 22000 nM
inhibition at 100 µM (CYP2D6): < 50%

SMILES: CC(C)C(=O)N(Cc1cc(=O)[nH]c2c(F)cccc12)c1cccc(Cl)c1
EC50 [1]: 2700 nM
inhibition at 100 µM (CYP1A2): < 50%
inhibition at 100 µM (CYP2D6): < 50%

SMILES: Cn1cncc1C(=O)N(Cc1cc(=O)[nH]c2c(F)c(F)ccc12)c1cccc(Cl)c1
EC50 [1]: 14 nM
ED50 (Mus musculus [2]): 5 mg/kg
Cmax [3]: 2200 nM
Tmax [4]: 15 min
half-life [5]: 66 min
AUC [6]: 520 ng·h/mL
CL/F [7]: > 100 mL/min/kg
EC50 (Cytochrome P450 2C9): 25000 nM
Activity (Mus musculus [8]): 65%
Vdss (Mus musculus [9]): 1.1 L/kg

SMILES: CC1=C(C(=O)N(Cc2cc(=O)[nH]c3c(F)c(F)ccc23)c2cccc(Cl)c2)CNCC1
EC50 [1]: 57 nM
ED50 (Mus musculus [2]): 16 mg/kg
inhibition at 100 µM (CYP1A2): < 50%
inhibition at 100 µM (CYP2D6): < 50%

Source: ChEMBL document CHEMBL1138485, “Discovery of inducible nitric oxide synthase (iNOS) inhibitor development candidate KD7332, part 1: Identification of a novel, potent, and selective series of quinolinone iNOS dimerization inhibitors that are orally active in rodent pain models” (J Med Chem, 2009)
